From ChEMBL document CHEMBL1781942, “Microwave-assisted synthesis, crystal structure of pyrazolo[1,5-a]pyrazin-4(5H)-ones and their selective effects on lung cancer cells” (Eur J Med Chem, 2011)
Calls of active or inactive are those of the source. The calls are words filed in the database; no cut-off is given here.

Tests used:
[1] = system: A549; assay: Growth inhibition of human A549 cells assessed as cell viability at 8 to 64 uM after 48 hrs by SRB assay; type: functional, cell-based
Outline: (§1)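 A549 cells (p53 wild-type) in RPMI 1640 with 10% bovine calf serum, seeded at 6250/cm2 in 96-well plates. Exposed 48 h to 8, 16, 32 or 64 µM. SRB read-out gave survival percentage against 0.1% DMSO-treated cells. Means ± SE from three independent experiments.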

[2] = system: NCI-H322; assay: Induction of apoptosis in human NCI-H322 cells expressing P53 mutant assessed as DNA fragmentation at 32 to 64 uM after 48 hrs by Hoechst 33258 staining-based fluorescence microscopy; type: functional, cell-based
Outline: (§2)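 H322 or H1299 cells treated 48 h at 32 or 64 µM versus 0.1% DMSO. Fixed in 4% formaldehyde in PBS for 10 min, then stained with 2 µg/mL Hoechst 33258, 30 min, 37 °C, and washed with PBS. Condensed, intensely stained nuclei counted as apoptotic under fluorescence microscopy. At least 500 cells counted; triplicate.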

[3] = system: A549; assay: Induction of apoptosis in human A549 cells expressing p53 assessed as chromatin condensation at 16 to 64 uM after 48 hrs by Hoechst 33258 staining-based fluorescence microscopy; type: functional, cell-based
Outline: (§3)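 Live A549 cells treated 48 h at 16, 32 or 64 µM, or with 0.1% DMSO. Stained in medium with 10 µg/mL Hoechst 33258 for 10 min at 37 °C, washed with PBS. Fluorescence microscopy (200×) scored intense local nuclear staining as apoptotic. At least 500 cells counted; triplicate.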

[4] = system: NCI-H1299; assay: Growth inhibition of human H1299 cells assessed as cell viability after 48 hrs by SRB assay; type: functional, cell-based
Outline: (§4)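 H1299 (p53-null) or H322 (p53-mutant) cells in RPMI 1640 with 10% bovine calf serum, seeded at 6250/cm2. Treated 48 h at 16, 32 or 64 µM. SRB assay, survival relative to 0.1% DMSO solvent control. Means ± SE, three independent experiments.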

[5] = system: A549; assay: Cell cycle arrest in human A549 cells assessed as accumulation at S phase at 64 uM after 48 hrs by propidium iodide staining-based flow cytometry (reference value: 30.36 %); type: functional
[6] = system: A549; assay: Cell cycle arrest in human A549 cells assessed as accumulation at G1 phase at 64 uM after 48 hrs by propidium iodide staining-based flow cytometry relative to control; type: functional
[7] = Cytotoxicity against human embryonic lung cells assessed as growth inhibition at 32 to 64 uM after 48 hrs by SRB assay; type: cell-based
Outline: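 Human embryo lung cells grown in RPMI 1640 with 10% bovine calf serum, seeded at 6250/cm2, treated 48 h at 32 or 64 µM. Controls were 0.1% DMSO vehicle and 5-FU as positive control. Viability by SRB, relative to DMSO-treated cells. Means ± SE, three independent experiments.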

[8] = system: A549; assay: Cell cycle arrest in human A549 cells assessed as accumulation at […] phase at 64 uM after 48 hrs by propidium iodide staining-based flow cytometry (reference value: 1.94 %); type: functional
[9] = system: A549; assay: Growth inhibition of human A549 cells assessed as cell viability after 48 hrs by SRB assay; type: functional, cell-based; outline: as §1
[10] = system: A549; assay: Cell cycle arrest in human A549 cells assessed as accumulation at G2 phase at 64 uM after 48 hrs by propidium iodide staining-based flow cytometry (reference value: 11.52 %); type: functional
[11] = system: A549; assay: Induction of necrosis in human A549 cells assessed as LDH release at 64 uM after 48 hrs; type: functional, cell-based
Outline: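 A549 cells exposed 48 h to 64 µM or 0.1% DMSO control. Culture medium collected and lactate dehydrogenase measured with a commercial kit, absorbance at 440 nm. Mean ± SE, n = 3.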

[12] = system: NCI-H322; assay: Induction of apoptosis in human NCI-H322 cells expressing P53 mutant assessed as chromatin condensation at 32 to 64 uM after 48 hrs by Hoechst 33258 staining-based fluorescence microscopy; type: functional, cell-based; outline: as §2
[13] = system: NCI-H322; assay: Growth inhibition of human NCI-H322 cells assessed as cell viability after 48 hrs by SRB assay; type: functional, cell-based; outline: as §4
[14] = system: A549; assay: Induction of apoptosis in human A549 cells expressing p53 assessed as DNA fragmentation at 16 to 64 uM after 48 hrs by Hoechst 33258 staining-based fluorescence microscopy; type: functional, cell-based; outline: as §3
[15] = system: NCI-H1299; assay: Induction of apoptosis in human p53-null H1299 cells assessed as chromatin condensation at 32 to 64 uM after 48 hrs by Hoechst 33258 staining-based fluorescence microscopy; type: functional, cell-based; outline: as §2
[16] = system: NCI-H1299; assay: Induction of apoptosis in human p53-null H1299 cells assessed as DNA fragmentation at 32 to 64 uM after 48 hrs by Hoechst 33258 staining-based fluorescence microscopy; type: functional, cell-based; outline: as §2

| SMILES | growth inhibition (GI) [1] | Activity [2] | Activity [3] | growth inhibition (GI) [4] | Activity [5] [%] | Activity [6] [%] | Activity [7] | Activity [8] [%] | growth inhibition (GI) [9] | Activity [10] [%] | Activity [11] | Activity [12] | growth inhibition (GI) [13] | Activity [14] | Activity [15] | Activity [16] |
| --- | --- | --- | --- | --- | --- | --- | --- | --- | --- | --- | --- | --- | --- | --- | --- | --- |
| O=C1c2cc(-c3ccccc3)nn2CCN1CCOCCO | inactive | – | – | – | – | – | – | – | – | – | – | – | – | – | – | – |
| COc1ccc(-c2cc3n(n2)CCN(CCO)C3=O)cc1 | inactive | – | – | – | – | – | – | – | – | – | – | – | – | – | – | – |
| O=C1c2cc(-c3ccc(Cl)cc3)nn2CCN1CCN1CCOCC1 | – | Active | inactive | Dose-dependent effect | 7.6 | 27 | Non-toxic | 1.94 | Dose-dependent effect | 6.83 | inactive | Active | Dose-dependent effect | inactive | Active | Active |
| O=C1c2cc(-c3ccc(Cl)cc3)nn2CCN1CCOCCO | – | Active | inactive | Dose-dependent effect | 20.98 | 13 | Non-toxic | 1.93 | Dose-dependent effect | 7.86 | inactive | Active | Dose-dependent effect | inactive | Active | Active |
| O=C1c2cc(-c3ccc(Cl)cc3)nn2CCN1CCO | – | Active | inactive | Dose-dependent effect | 18.02 | 18 | Non-toxic | 1.95 | Dose-dependent effect | 5.37 | inactive | Active | Dose-dependent effect | inactive | Active | Active |
| O=C1c2cc(-c3ccccc3)nn2CCN1CCCO | inactive | – | – | – | – | – | – | – | – | – | – | – | – | – | – | – |
| COc1ccc(-c2cc3n(n2)CCN(CCN2CCOCC2)C3=O)cc1 | inactive | – | – | – | – | – | – | – | – | – | – | – | – | – | – | – |
| COc1ccc(-c2cc3n(n2)CCN(CCOCCO)C3=O)cc1 | inactive | – | – | – | – | – | – | – | – | – | – | – | – | – | – | – |
| O=C1c2cc(-c3ccc(Cl)cc3)nn2CCN1CCCO | – | Active | inactive | Dose-dependent effect | 3.83 | 32 | Non-toxic | 1.92 | Dose-dependent effect | 5.54 | inactive | Active | Dose-dependent effect | inactive | Active | Active |
| COc1ccc(-c2cc3n(n2)CCN(CCCO)C3=O)cc1 | inactive | – | – | – | – | – | – | – | – | – | – | – | – | – | – | – |
| O=C1c2cc(-c3ccccc3)nn2CCN1CCN1CCOCC1 | inactive | – | – | – | – | – | – | – | – | – | – | – | – | – | – | – |
| O=C1c2cc(-c3ccccc3)nn2CCN1CCO | inactive | – | – | – | – | – | – | – | – | – | – | – | – | – | – | – |
